As usually defined, the IC50 is the point on the concentration scale where inhibition reaches its midpoint.

In brackets after ≈: the same amount, converted by molar mass.

The results in this text go back to ChEMBL document CHEMBL2346587, “Design, synthesis, and evaluation of a water-soluble antofine analogue with high antiproliferative and antitumor activity” (Bioorg Med Chem, 2013).

Data set [1] is described as follows: Thermodynamic solubility of the compound in phosphate buffer at pH 7.4. Type of data set: physicochemical. The following applies: read-out: Therm_solubility.
Data set [2] in a line: Thermodynamic solubility of the compound in 1:1 mixture of phosphate buffer:ethanol. Type of data set: physicochemical.
A further data set has as its system HCT-116. In words: Cytotoxicity against human HCT116 cells after 72 hrs by SRB assay. The format is functional, cell-based. The following applies: HCT-116, 72 h. In outline: (§1)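 SRB growth assay: 5 × 10^3 cells/well exposed to a concentration series for 72 h; fixed in 10% TCA 30 min at 4 °C, stained with 0.4% SRB in 1% acetic acid 30 min, dye dissolved in 10 mM Tris pH 10.0, absorbance at 515 nm. Viability relative to vehicle control; IC50 by non-linear regression; at least three experiments. A549-Pa is a paclitaxel-resistant A549 subline.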
In general terms: The SRB assay estimates cell density from bound dye.

For a further data set, the system named is SK-HEP1. In words: Cytotoxicity against human SKHEP1 cells after 72 hrs by SRB assay. The format is functional, cell-based. The following applies: SK-HEP1, 72 h. The procedure, abridged:
as §1

The test system of data set [3] is A549. Put plainly: Cytotoxicity against human A549 cells after 72 hrs by SRB assay. The following applies: A549, 72 h. The format is functional, cell-based. In outline:
as §1

The subject of the next data set is SNU-638. In words: Cytotoxicity against human SNU638 cells after 72 hrs by SRB assay. Type of data set: functional, cell-based. To be noted: SNU-638, 72 h. In outline: as §1
For data set [4], the target named is ATP-dependent translocase ABCB1 (Homo sapiens, UniProt P08183). In words: Inhibition of P-gp activity in human paclitaxel-resistant A549 cells assessed as rhodamine 123 accumulation at 10 nM after 72 hrs by FACS analysis (reference value: 14.4 %). The format is cell-based. Set-up: scale not given: the % may be the effect or the level left. The following applies: a549, 72 h, 0.01 µM. The procedure, abridged: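 Paclitaxel-resistant A549-Pa cells seeded at 1 × 10^5 cells/dish, pretreated with compound for 72 h, then loaded with rhodamine-123 in culture medium at 37 °C, 5% CO2, in the dark for 90 min. Cells were trypsinized, washed twice in ice-cold PBS, and analysed immediately by flow cytometry (488 nm laser; green fluorescence through a 530 nm band-pass filter).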
(In general: Flow cytometry measures light scatter and fluorescence of single cells or particles in a stream.)

A further data set relates to HCT-15. In words: Cytotoxicity against human HCT15 cells after 72 hrs by SRB assay. The following applies: HCT-15, 72 h. Type of data set: functional, cell-based. In outline:
as §1

The subject of data set [5] is A549. In words: Cytotoxicity against human paclitaxel-resistant A549 cells after 72 hrs by SRB assay. The format is functional, cell-based. The following applies: A549, 72 h. The procedure, abridged: as §1

Chain of ATP-dependent translocase ABCB1 (P08183 whole entry): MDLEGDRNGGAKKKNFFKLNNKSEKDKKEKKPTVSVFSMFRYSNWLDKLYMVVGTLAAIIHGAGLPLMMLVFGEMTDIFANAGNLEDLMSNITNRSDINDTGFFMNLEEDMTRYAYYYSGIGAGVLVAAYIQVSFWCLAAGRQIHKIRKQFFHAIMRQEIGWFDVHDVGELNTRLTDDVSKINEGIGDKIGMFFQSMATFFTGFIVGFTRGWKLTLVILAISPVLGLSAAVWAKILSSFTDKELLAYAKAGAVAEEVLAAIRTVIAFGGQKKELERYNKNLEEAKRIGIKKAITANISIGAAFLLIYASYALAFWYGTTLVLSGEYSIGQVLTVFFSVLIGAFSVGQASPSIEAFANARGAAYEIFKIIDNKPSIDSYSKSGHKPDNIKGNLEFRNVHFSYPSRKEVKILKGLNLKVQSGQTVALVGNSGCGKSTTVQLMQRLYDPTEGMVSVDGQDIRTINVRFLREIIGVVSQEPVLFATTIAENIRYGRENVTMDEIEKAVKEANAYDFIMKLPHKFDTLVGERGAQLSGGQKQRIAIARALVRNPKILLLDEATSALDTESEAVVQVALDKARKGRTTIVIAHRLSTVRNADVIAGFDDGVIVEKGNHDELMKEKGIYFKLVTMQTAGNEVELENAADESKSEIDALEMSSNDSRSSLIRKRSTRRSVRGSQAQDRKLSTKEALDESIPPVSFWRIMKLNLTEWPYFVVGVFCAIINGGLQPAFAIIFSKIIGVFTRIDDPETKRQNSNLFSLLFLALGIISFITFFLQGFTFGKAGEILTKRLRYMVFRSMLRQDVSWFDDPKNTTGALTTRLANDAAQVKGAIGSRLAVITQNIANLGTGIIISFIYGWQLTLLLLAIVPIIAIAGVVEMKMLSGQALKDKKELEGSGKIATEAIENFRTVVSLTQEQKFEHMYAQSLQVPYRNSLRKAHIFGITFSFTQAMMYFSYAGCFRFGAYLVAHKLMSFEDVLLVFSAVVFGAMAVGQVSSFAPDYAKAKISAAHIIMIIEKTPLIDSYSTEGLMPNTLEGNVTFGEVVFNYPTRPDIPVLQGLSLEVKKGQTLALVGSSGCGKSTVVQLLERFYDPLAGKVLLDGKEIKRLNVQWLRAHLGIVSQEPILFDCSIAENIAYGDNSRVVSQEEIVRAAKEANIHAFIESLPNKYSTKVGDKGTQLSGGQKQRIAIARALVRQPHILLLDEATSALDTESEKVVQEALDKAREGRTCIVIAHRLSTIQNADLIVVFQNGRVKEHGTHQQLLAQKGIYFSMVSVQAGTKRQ

Consider `COc1ccc2c3c(c4cc(OC)c(OC)cc4c2c1)C[C@H]1CCCN1C3` [(-)-ANTOFINE], for which the solubility thermodynamic in data set [1] was less than 0.001 mg/mL. Moreover, the Therm_solubility in data set [2] (buffer) turned out to be 0.047 mg/mL. The IC50 in the data set on HCT-116 worked out at 0.008 µM; in the data set with SK-HEP1, 0.008 µM; with A549 [3] it was 0.011 µM; with SNU-638 it was 0.01 µM; in the data set with HCT-15, 0.013 µM; in the data set on A549 [5], 0.018 µM. For the same compound, in [4], the Activity is reported as 37.9%.

As to `COC(=O)C12CCCN1Cc1c(c3cc(OC)c(OC)cc3c3cc(OC)ccc13)C2` (racemic), the IC50 in the data set with HCT-116, in the data set with SK-HEP1, in the data set with A549 [3], in the data set with SNU-638, in the data set with HCT-15 and in the data set with A549 [5] was greater than 1 µM in each case.

On to `COc1ccc2c3c(c4cc(OC)c(OC)cc4c2c1)CC1(C(=O)O)CCCN1C3` (racemic), for which the IC50 in the data set on HCT-116, with SK-HEP1, in the data set on A549 [3], with SNU-638, in the data set with HCT-15 and in the data set on A549 [5] was greater than 1 µM throughout.

On to `COc1ccc2c3c(c4cc(OC)c(OC)cc4c2c1)CC1CCCN1C3` (racemic) [(+/-)-ANTOFINE], for which the IC50 is 0.011 µM in the data set with HCT-116; 0.016 µM in the data set with SK-HEP1; 0.02 µM with A549 [3]; 0.021 µM in the data set with SNU-638; 0.025 µM in the data set on HCT-15; 0.022 µM in the data set with A549 [5].

For the compound `COc1ccc2c3c(c4cc(OC)c(OC)cc4c2c1)C[C@]1(CO)CCCN1C3`, the IC50 turned out to be 0.8 µM with HCT-116; 0.54 µM with SK-HEP1; 2.27 µM in the data set with A549 [3]; 1.49 µM in the data set with SNU-638; 1.42 µM in the data set with HCT-15; 3.66 µM with A549 [5].

On to `COc1ccc2c3c(c4cc(OC)c(OC)cc4c2c1)CC1(CO)CCCN1C3` (racemic), for which the solubility thermodynamic in [1] worked out at 0.656 mg/mL (≈ 1670 µM); in data set [2] (1:1 mixture of phosphate buffer:ethanol, read-out: Therm_solubility), 1.39 mg/mL (≈ 3540 µM). The half-maximal inhibitory concentration (IC50) in the data set on HCT-116 amounted to 0.053 µM; in the data set on SK-HEP1 it was 0.1 µM; in the data set on A549 [3], 0.167 µM; with SNU-638, 0.092 µM; in the data set with HCT-15 it was 0.179 µM; with A549 [5], 0.204 µM.
